Data on 72 compounds can be found in ChEMBL document CHEMBL4513216, “Probing the Open Global Health Chemical Diversity Library for Multistage-Active Starting Points for Next-Generation Antimalarials” (ACS Infect Dis, 2020).

The nature of this series: Toxicity liver stage against HepG2, at 10uM. In kind it is cell-based. Details: test concentration 10 uM, cell line HepG2-A16-CD81EGFP. The following applies: human, HepG2-A16-CD81EGFP cells; read-out: INHIBITION
A digest of the protocol: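 Uninfected HepG2-A16-CD81EGFP cells, 3 × 10^3 per well, 1536-well, plated on prespotted compound at 10 μM final, parasite-free screening media added to match infected plates; puromycin 10 μM positive, DMSO 0.5% negative; run in parallel with 48 h PbLuc assay at 37 °C, 5% CO2; viability by CellTiter-Glo luminescence, normalized to controls.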
As for `O=C(NC[C@H]1OC[C@@H](NC2CCCCC2)[C@@H]1O)Nc1ccccc1`, the cytotoxicity at 10 µM is -11.6%. As for `CC(C)(C)C(=O)N1C[C@@H](F)[C@@H](OCc2nc3ncccc3[nH]2)C1`, the figure is 2.97%. As for `CSc1ncccc1C(=O)NCCC(O)c1cccs1` (configuration not stated), the figure is -4.68%. On to `O=C(Nc1cccnc1)c1ccc(-n2cncn2)nn1`, for which the cytotoxicity at 10 µM was 4.48%. In the case of `CN(C)CCN1C(=O)CCCC12CCCN(Cc1ccc[nH]1)C2` (configuration not stated), the cytotoxicity at 10 µM is -10.1%. Regarding `Cc1noc(C)c1CN1CCCC2(CCN(C(=O)N3CCOCC3)C2)C1` (configuration not stated), the cytotoxicity at 10 µM is 3.35%. For the compound `O=C(C1CCCO1)N1CCCn2c(nnc2Cn2cccc2)C1` (configuration not stated), the cytotoxicity at 10 µM is 16.4%. The result for `Cc1nnc([C@H]2C[C@H]3OCC[C@H]3N(S(=O)(=O)C3CC3)C2)o1` reads -4.11%.

In the case of `CCn1cc2c(n1)C(COC)CN(C(=O)COc1ccccc1)C2` (configuration not stated), the cytotoxicity at 10 µM was -2.88%. Consider `CC(C)(C)n1cc(C(=O)NCCCn2ccnc2)c2cccnc21`, for which the cytotoxicity at 10 µM came out at 0.698%. In the case of `c1csc(CN2CC[C@H]3C[C@H](c4ccncn4)O[C@@H]3C2)c1`, the cytotoxicity at 10 µM was determined as 1.17%. For the compound `COCC(=O)NCc1ccc(-c2ncncc2C(=O)N(C)C)cc1`, the cytotoxicity at 10 µM turned out to be 3.02%. `Cc1cc(-c2cnc(N3CCCC(C)C3)nc2C(C)C)on1` (configuration not stated): the cytotoxicity at 10 µM was found to be 3.05%. Take `COCCn1c(=O)n(C)c(=O)c2ccc(C3CCN(C(C)=O)CC3)nc21`: the cytotoxicity at 10 µM amounted to 4.89%. Regarding `c1cncc(N2CCC(c3ccncc3)CC2)c1`, the cytotoxicity at 10 µM was determined as 2.59%. With `NCC(=O)N1CCC(c2cncc(Oc3cccnc3)n2)CC1`, the cytotoxicity at 10 µM was -9.08%.

With `CC(C)Oc1ccc(C(=O)N2CC[C@H](O)[C@@H](n3ccnc3)CC2)cc1`, the cytotoxicity at 10 µM was -12.8%.

Take `CC(=O)N1CCCC(c2ccc3sc(N)nc3n2)C1` (configuration not stated): the cytotoxicity at 10 µM came out at 0.248%. Regarding `CNc1cccc(C2CCCN(C(=O)c3ccn(C)n3)C2)n1` (configuration not stated), the cytotoxicity at 10 µM was -13.4%. Turning to `Cc1nc(-c2ccc(C(=O)O)cc2)cc(C2CCN(C(C)C)CC2)n1`, the cytotoxicity at 10 µM is -6.69%.

Regarding `Cc1nc(C)c(CNC(=O)NC2CC(C)(C)OC2(C)C)s1` (configuration not stated), the cytotoxicity at 10 µM was -0.864%. The result for `CSc1ccc(C(=O)N(c2ccc(F)cn2)C2CCOCC2)o1` reads -10.7%. `Cc1cccc(C)c1CN1C(=O)CC2(CCSC2)C1=O` (configuration not stated): the cytotoxicity at 10 µM amounted to 14.9%. As to `CCOc1c(Cl)cccc1NS(=O)(=O)c1cc(C)c(C(=O)O)s1`, the cytotoxicity at 10 µM stood at 2.13%. Regarding `CCOCCCC(=O)Nc1c(-c2ccc(F)cc2)ncn1C`, the cytotoxicity at 10 µM is -9.19%.

Regarding `Cc1nc(C)n(CC2CN(CCc3ccccc3Cl)CCO2)n1` (configuration not stated), the cytotoxicity at 10 µM was -0.431%. As for `CC(C)C(NC(=O)c1ccco1)C(=O)N1CCC2(CC1)OCCO2` (configuration not stated), the cytotoxicity at 10 µM turned out to be 6.05%. Turning to `CN(C)C(CNC(=O)N(Cc1ccco1)C1CC1)c1cccs1` (configuration not stated), the cytotoxicity at 10 µM amounted to 3.06%.

On to `COc1ccc(C2(NC(=O)C3CC(=O)N(C)C3)CCCC2)cc1` (configuration not stated), for which the cytotoxicity at 10 µM came out at 14.7%. In the case of `COc1ccccc1OCCN(C)c1cc(C)nc(N)n1`, the cytotoxicity at 10 µM was 10.4%. With `Cn1cc(CNc2ccc(CCO)cc2)c(-c2ccncc2)n1`, the cytotoxicity at 10 µM worked out at 5.82%.

For the compound `COCC(=O)Nc1cc(Br)cnc1OCC(F)(F)F`, the cytotoxicity at 10 µM is -5.6%. Take `CCN(C)CC1CCN(c2ncc(Br)cn2)C1` (configuration not stated): the cytotoxicity at 10 µM was -2.55%. The result for `CC(NCCCN1CCCN(C)CC1)C(C)(C)C` (configuration not stated) reads 29.9%; that for `Cc1cc(F)cc(S(=O)(=O)Nc2ccn(CCCC#N)n2)c1`, 18%. Turning to `CCn1c(CN2CCOC(Cn3cccn3)C2)nc2c(F)cccc21` (configuration not stated), the cytotoxicity at 10 µM is -3.43%. For the compound `CCc1noc(CN(C)CCC(=O)Nc2ccccc2C#N)n1`, the cytotoxicity at 10 µM stood at 9.69%. In the case of `COc1ccc(S(=O)(=O)Cc2cc(C)on2)cc1`, the cytotoxicity at 10 µM was 7.55%. `NC(=O)C1CCCN1Cc1ccccc1NC(=O)Cc1cccs1` (configuration not stated): the cytotoxicity at 10 µM stood at 7.31%. As for `CC(C)C(C)NC(=O)CCN1C(=O)CCc2cc(F)ccc21` (configuration not stated), the figure is 8.91%. Take `Cc1cnn(CCCNC(=O)NC2CCN(CC(F)(F)F)C2=O)c1` (configuration not stated): the cytotoxicity at 10 µM was 5.79%. With `COc1ccccc1CN(Cc1nc2c(cnn2C)c(=O)[nH]1)C1CC1`, the cytotoxicity at 10 µM is 15%. Consider `Cc1nc(C)c(CNC(=O)N2CCc3ccccc3C2CO)s1` (configuration not stated), for which the cytotoxicity at 10 µM is 23.7%. Consider `CC(=O)N1CCO[C@@H]2CN(C(=O)c3cc(C)oc3C)CC[C@@H]2C1`, for which the cytotoxicity at 10 µM was 10.5%.

Turning to `CCCNC(=O)c1cc2c(c3ccccc3n2C)n1C(=O)N(C)C`, the cytotoxicity at 10 µM stood at 0.539%. For `C[C@H](O)CNc1cc(-c2ccccc2)ncn1`, the cytotoxicity at 10 µM was -11.2%. For `Cc1ncncc1-c1ccnc(NC(C)C)n1`, the cytotoxicity at 10 µM was -0.279%. As for `CN1CCN(CC2CC2)C(=O)c2cnc(N3CCOCC3)nc21`, the figure is -10.3%; as for `Cc1csc2ncc(-c3ccnc(N4CCCN(C)CC4)n3)c(=O)n12`, -6.97%. `CC1CN(CCC(=O)NCCc2cccnc2)Cc2ccccc2O1` (configuration not stated): the cytotoxicity at 10 µM is -3.34%. The result for `CCN(CCn1cccn1)Cc1nc(-c2cc(F)ccc2F)oc1C` reads -1.57%.

Turning to `Cc1ccc(S(=O)(=O)NC2CC2)cc1C`, the cytotoxicity at 10 µM is -10.6%. For the compound `CCn1ccnc1CN1CCN(C(C)C(=O)N2CCC(C)CC2)CC1` (configuration not stated), the cytotoxicity at 10 µM was -10.7%. As for `Cc1ccc(NC2CCN(C(=O)CCNS(C)(=O)=O)CC2)nn1`, the figure is -5.58%; as for `Cc1cc(C)n(CC2CCCN2CCS(=O)(=O)c2ccccc2)n1` (configuration not stated), -7.23%. As to `Cc1cc(CN2CCCC2c2noc(C)n2)no1` (configuration not stated), the cytotoxicity at 10 µM is 2.48%.

For `Cc1ccc(N2CCCC(NCC(=O)NC3CCOCC3)C2)nn1` (configuration not stated), the cytotoxicity at 10 µM is 3.08%. As to `c1ccc2sc(N3CCOC(Cn4cccn4)C3)nc2c1` (configuration not stated), the cytotoxicity at 10 µM is -12.8%. Turning to `CCCn1nc2c(cc1=O)CN(CC(=O)Nc1nnc(C)s1)CC2`, the cytotoxicity at 10 µM was -11.3%. In the case of `COCCN1CCCN(C(=O)NC(C)Cn2ccnc2)CC1` (configuration not stated), the cytotoxicity at 10 µM was -9.29%. Regarding `O=C(c1cc(F)ccc1F)C1CCN(C(=O)c2cccnc2O)CC1`, the cytotoxicity at 10 µM is -3.99%.

As for `Cc1ccsc1CN1CCC2(CC1)CC(OCc1cccnc1)CO2` (configuration not stated), the cytotoxicity at 10 µM worked out at 3.45%. The result for `COc1cc(N2CCC3(CC2)CC(N2CCN(C)CC2)CO3)ncn1` (configuration not stated) reads -9.11%; that for `COc1ccc(OC)c(CN(Cc2ccco2)Cc2[nH]cnc2C)c1`, -2.51%; that for `OCCN1CC2(CCN(CC3CC3)CC2)c2ccccc21`, 6.4%. The result for `O=S(=O)(NC1CCC12CCN(CC1CC1)CC2)c1ccccc1` (configuration not stated) reads -7.82%. With `CC(=O)CN1CC2(CCNCC2)COc2ccccc2S1(=O)=O`, the cytotoxicity at 10 µM stood at 3.13%.

As for `Cc1nn(C)c(N(C)C)c1CNCc1cccnc1-n1cncn1`, the cytotoxicity at 10 µM is -0.313%.

On to `COc1cc(CNC2CCCc3c2cnn3C)cc(OC)c1` (configuration not stated), for which the cytotoxicity at 10 µM was -6.85%. On to `COCCN(C)C[C@@H]1CCC[C@@H]2CN(c3ncccn3)C[C@@H]21`, for which the cytotoxicity at 10 µM came out at 4.79%. Take `O=C(c1ccnnc1)N1CCN2C[C@H](Oc3cccc(F)c3)C[C@H]2C1`: the cytotoxicity at 10 µM is -1.96%. Regarding `COCc1nn(CC2CC2)c2c1CN(Cc1ccco1)CC2`, the cytotoxicity at 10 µM was determined as 2.35%.
